Measured values published in ChEMBL document CHEMBL1121975, “Effect of N,N'-diethyl-1,2-bis(2,6-dichloro-4-hydroxyphenyl)ethylenediamines on the 7,12-dimethylbenz[a]anthracene-induced mammary carcinoma of the rat” (1982).
Values belong to the molecule of their own block, whether it stands above or below them.

What was measured:
Rattus norvegicus [1] = test: Change in body weight in rats after 7 days at 2 mg/kg dose; assay type: functional
Rattus norvegicus [2] = test: Change in body weight in rats after 7 days at 6 mg/kg dose; assay type: functional
Rattus norvegicus [3] = test: Complete remission of DMBA-induced mammary carcinoma in rats at 6 mg/kg dose; assay type: functional
Procedure, shortened: (§1)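 Sprague-Dawley rats bearing DMBA-induced mammary tumours, randomized in groups of 10 between days 35 and 70 after induction. Dosing was sc in olive oil at 2 or 6 mg/kg: a single dose daily Monday–Thursday and a double dose Friday, for 4 weeks. Tumour number was taken at test start. Complete remission = not palpable; partial = ≤50% of initial size; static = 51-150% of initial size.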

Rattus norvegicus [4] = organism: Rattus norvegicus; test: (§2) Partial remission of DMBA-induced mammary carcinoma in rats; assay type: functional; procedure, shortened: as §1
Rattus norvegicus [5] = organism: Rattus norvegicus; test: as §2; assay type: functional; procedure, shortened: as §1; remark: listed apart in the source
Rattus norvegicus [6] = organism: Rattus norvegicus; test: (§3) Increased total tumor area (>150%) in DMBA-induced mammary carcinoma in rats; assay type: functional; procedure, shortened: as §1
Rattus norvegicus [7] = organism: Rattus norvegicus; test: as §3; assay type: functional; procedure, shortened: as §1; remark: listed apart in the source
Rattus norvegicus [8] = organism: Rattus norvegicus; test: (§4) Unchanged total tumor area (51-150%) in DMBA-induced mammary carcinoma in rats; assay type: functional; procedure, shortened: as §1
Rattus norvegicus [9] = organism: Rattus norvegicus; test: as §4; assay type: functional; procedure, shortened: as §1; remark: listed apart in the source
Rattus norvegicus [10] = test: Tumour number in DMBA-induced mammary carcinoma in rats at 2 mg/kg dose; assay type: functional; procedure, shortened: as §1
Rattus norvegicus [11] = test: Tumour number in DMBA-induced mammary carcinoma in rats at 6 mg/kg dose; assay type: functional; procedure, shortened: as §1
Rattus norvegicus [12] = test: Progression of DMBA-induced mammary carcinoma in rats at 2 mg/kg dose; assay type: functional; procedure, shortened: as §1
Rattus norvegicus [13] = test: Progression of DMBA-induced mammary carcinoma in rats at 6 mg/kg dose; assay type: functional; procedure, shortened: as §1
Rattus norvegicus [14] = test: Complete remission of DMBA-induced mammary carcinoma in rats at 2 mg/kg dose; assay type: functional; procedure, shortened: as §1
[15] = target: Estrogen receptor (Bos taurus) (UniProt Q9XSB5+P49884); test: Displacement of [3H]- estradiol from calf uterine estrogen receptor; assay type: protein assay
Procedure, shortened: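 Competitive binding with calf uterine cytosol as the estrogen receptor source, [3H]estradiol as tracer, and dextran-charcoal separation. RBA = (molar concentration of E2 / molar concentration of inhibitor needed to reduce bound [3H]E2 by 50%) × 100, with 17β-estradiol = 100.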

Rattus norvegicus [16] = organism: Rattus norvegicus; test: as §3; assay type: functional; procedure, shortened: as §1; remark: listed apart in the source

SMILES: CCNC(c1c(Cl)cc(O)cc1Cl)C(NCC)c1c(Cl)cc(O)cc1Cl (racemic) [listing 1 of 2 here]
- Change of body weight (Rattus norvegicus [1]): 0%
- Change of tumor area (Rattus norvegicus [1]): 282%
- Change of body weight (Rattus norvegicus [2]): -2%
- Change of tumor area (Rattus norvegicus [2]): -24%
- Complete remission (Rattus norvegicus [3]): 35%
- Partial remission (Rattus norvegicus [4]): 11%
- Partial remission (Rattus norvegicus [5]): 26%
- Progressed tumors (Rattus norvegicus [6]): 54%
- Progressed tumors (Rattus norvegicus [7]): 16%
- Static tumors (Rattus norvegicus [8]): 21%
- Static tumors (Rattus norvegicus [9]): 23%
- No. of tumors (Rattus norvegicus [10]): 34
- No. of tumors (Rattus norvegicus [11]): 28
- New tumors (Rattus norvegicus [12]): 18
- New tumors (Rattus norvegicus [13]): 15
- Complete remission (Rattus norvegicus [14]): 14%

- relative binding affinity (RBA) [15]: 1
SMILES: CCCNC(c1c(Cl)cc(O)cc1Cl)C(NCCC)c1c(Cl)cc(O)cc1Cl (racemic)

SMILES: CCNC(c1c(Cl)cc(O)cc1Cl)C(NCC)c1c(Cl)cc(O)cc1Cl (racemic) [listing 2 of 2 here]
- relative binding affinity (RBA) [15]: 2.1

SMILES: CNC(c1c(Cl)cc(O)cc1Cl)C(NC)c1c(Cl)cc(O)cc1Cl (racemic)
- relative binding affinity (RBA) [15]: 1.3

SMILES: CCNC(c1c(Cl)cc(O)cc1Cl)C(NCC)c1c(Cl)cc(O)cc1Cl (stereo in doubt) [listing 1 of 2 here]
- Change of body weight (Rattus norvegicus [1]): -6%
- Change of tumor area (Rattus norvegicus [1]): 29%
- Change of body weight (Rattus norvegicus [2]): -4%
- Change of tumor area (Rattus norvegicus [2]): -74%
- Complete remission (Rattus norvegicus [3]): 28%
- Partial remission (Rattus norvegicus [4]): 14%
- Partial remission (Rattus norvegicus [5]): 53%
- Progressed tumors (Rattus norvegicus [16]): 26%
- Progressed tumors (Rattus norvegicus [7]): 3%
- Static tumors (Rattus norvegicus [8]): 10%
- Static tumors (Rattus norvegicus [9]): 16%
- No. of tumors (Rattus norvegicus [10]): 35
- No. of tumors (Rattus norvegicus [11]): 26
- New tumors (Rattus norvegicus [12]): 7
- New tumors (Rattus norvegicus [13]): 6
- Complete remission (Rattus norvegicus [14]): 50%

- relative binding affinity (RBA) [15]: 8.2
SMILES: CCCNC(c1c(Cl)cc(O)cc1Cl)C(NCCC)c1c(Cl)cc(O)cc1Cl (stereo in doubt)

SMILES: CCNC(c1c(Cl)cc(O)cc1Cl)C(NCC)c1c(Cl)cc(O)cc1Cl (stereo in doubt) [listing 2 of 2 here]
- relative binding affinity (RBA) [15]: 8.6

SMILES: CNC(c1c(Cl)cc(O)cc1Cl)C(NC)c1c(Cl)cc(O)cc1Cl (stereo in doubt)
- relative binding affinity (RBA) [15]: 2.3
